# CYP2C9 activ: CYP2C9 (human) activation; P11712; 96,000 tested, 1.4% active; activation factor at 5 µM; recombinant CYP2C9, luciferin-H conversion, luminescence; hits give high values; factor 1 = untreated enzyme, 0 = blocked; AID 1024;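 active means activation factor of 2 or more for CYP2C9 at a 5 µM dose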;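 further: 0 = sulfaphenazole-blocked wells and 1 = vehicle-only wells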
# Cav32 inh: blocks human Cav3.2 T-type calcium channel. O95180. Cav3.2-expressing cells, Fluo-4 calcium fluorescence FDSS; hits give low values. B-score at 10 µM. 100,000 tested, 4% active;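 active means single-dose well whose peak fluorescence ratio is a statistical outlier from its plate by either plate-standardised score or position-corrected B-score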
# HIV Rev-RRE inh: HIV Rev-RRE protein-RNA interaction inhibition. P05866. Rev peptide-RRE RNA binding, FRET. inhibition, % at 8 µM. 97,000 tested, 0.79% active. AID 704;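 active means inhibition above the screen-wide mean plus 3 SD, cut at about 35% in these data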;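 further: 0% = median DMSO wells and 100% = median Neomycin B control wells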
#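 System: Cy5-labelled duplex RRE RNA binding fluorescein-labelled HIV Rev peptide; Signal: fluorescein-to-Cy5 FRET, 480 nm excitation; Also added: labelled Rev peptide; Compound: one concentration, 8 µM nominal; Buffer or medium: HEPES pH 7.5 salt buffer with EDTA; Read-out: % inhibition of FRET ratio versus controls; Schedule: 5 min preincubation and 15 min binding, 25 °C.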
# CYP2C19 inh: blocks human cytochrome P450 2C19 | P33261 | CYP2C19 Supersomes, luciferin-H EGE luminescence, 30 min | inhibition, % at 5 µM | 96,000 tested, 21% active;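 active means CYP2C19 inhibition above a set limit at 5 µM in the primary screen, cut at about 50% in these data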;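 further: plate controls were negative control wells for no effect and 2.5 mM tranylcypromine positive control for full effect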
# Target sequence (P33261 whole entry, looked up): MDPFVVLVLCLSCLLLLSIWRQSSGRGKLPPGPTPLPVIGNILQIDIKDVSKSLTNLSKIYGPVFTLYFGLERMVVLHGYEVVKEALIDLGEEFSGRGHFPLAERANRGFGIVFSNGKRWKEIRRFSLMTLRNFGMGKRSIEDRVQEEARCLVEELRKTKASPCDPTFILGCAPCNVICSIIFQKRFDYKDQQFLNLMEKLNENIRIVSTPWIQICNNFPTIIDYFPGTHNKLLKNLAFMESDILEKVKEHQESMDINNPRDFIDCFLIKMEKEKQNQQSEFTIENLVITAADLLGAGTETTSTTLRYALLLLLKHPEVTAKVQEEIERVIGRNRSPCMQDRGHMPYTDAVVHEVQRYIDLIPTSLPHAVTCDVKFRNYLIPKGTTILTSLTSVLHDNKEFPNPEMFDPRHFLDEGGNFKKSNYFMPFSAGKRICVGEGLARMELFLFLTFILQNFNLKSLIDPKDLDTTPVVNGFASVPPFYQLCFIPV
# CYP2C9 inh: inhibitors of human CYP2C9; P11712; CYP2C9 Supersomes, luciferin-H conversion, luminescence; inhibition, % at 5 µM; 96,000 tested, 20% active; AID 777;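 active means blocking of liver enzyme CYP2C9 beyond about 50% at 5 µM, limit read from the data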
# CYP2C19 act: increases human CYP2C19 enzyme activity. P33261. recombinant CYP2C19, luciferin-H EGE luminescence; hits give high values; 0 = fully inhibited enzyme, 1 = untreated enzyme. activation factor at 5 µM. AID 1025. 96,000 tested, under 10 active;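 active means activation factor of at least 2 at 5 µM in the primary screen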;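 further: 0 = wells with 2.5 mM tranylcypromine and 1 = vehicle-only wells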
# An asterisk follows results filed as active; nt = not tested or not shown; [ ] = remark or other dose. Hits are enriched below; roughly 27% of the tested compounds scored in any of these assays.
SMILES,CYP2C9 activ,Cav32 inh,HIV Rev-RRE inh,CYP2C19 inh,CYP2C9 inh,CYP2C19 act
Fc1ccc(Br)cc1C1C=C(c2ccc(Br)cc2)Nc2ncnn21 (configuration not stated),0.4,-0.526,13.7,87.3*,56.4*,0.1
O=C(NC1CCCCC1)c1ccc(S(=O)(=O)N2CCCCC2)cc1,nt,-0.277,5.0,nt,nt,nt
CCN(CC)S(=O)(=O)c1ccc(C(=O)NCc2nnc(SCC(=O)OC)n2C)cc1,1,-3.77*,3.5,0.0,1.4,1
CCOc1ccc(C(=O)NCCCN(CC)CC)cc1,1,0.128,nt,-2.1,-1.7,1
O=C(CNC(=O)Cc1ccccc1)NCC(=O)OCC(=O)c1cccc2ccccc12,3.6*,0.0496,9.4,22.5,-256.6,0.8
CCN1CCN(C(=O)C2CCC(CNS(=O)(=O)c3ccccc3)CC2)CC1 (configuration not stated),1.4,0.013,-1.0,-24.2,-41.1,1.2
OC1(c2ccccc2F)CCN(Cc2nnnn2CCc2ccccc2)CC1,0.2,-1.69,0.6,65.1*,80.2*,0.3
COCCn1c(SCC(=O)Nc2ccc(S(=O)(=O)N(C)C)cc2)nc2ccccc21,1.1,0.371,11.7,-28.1,-13.4,1.3
O=C(Nc1ccc2c(c1)OCCO2)c1cc(-c2ccccc2)nc2ccccc12,0.6,-2.53,-0.1,24.0,44.0,0.8
O=C(CSc1nnc(-c2ccccn2)n1Cc1ccccc1)NC1CCCC1,0.7,-0.314,7.2,38.5,33.4,0.6
CCc1cc(=O)oc2cc3oc(C)c(C)c3cc12,0.8,-0.377,4.4,44.2,17.1,0.6
CCC(=O)Nc1nc2ccccc2n1Cc1ccccc1,1,-0.556,nt,28.6,2.3,0.7
C=CCn1c(COc2ccccc2)nnc1SC(C)C(=O)N/N=C/c1cc(Cl)ccc1O (configuration not stated),0.5,nt,13.8,35.1,50.0*,0.6
C=CCc1ccc(OCCCOc2ccc(C)cc2OC)c(OC)c1,0.7,-0.473,2.7,59.0*,31.7,0.4
CN1CCN(C(=O)C2=C[C@H](c3ccccc3)C[C@H](OCc3ccc(CO)cc3)O2)CC1,nt,-2.46,nt,nt,nt,nt
Cn1c2c(c(=O)n(C)c1=O)CN(CC1CCCO1)CN2 (configuration not stated),1.2,0.432,5.3,-17.9,-17.0,1.2
O=C(C1CCN(S(=O)(=O)N2CCC3(CC2)OCCO3)CC1)N1CCc2ccccc2C1,0.6,nt,5.8,75.7*,41.1,0.2
CCOc1ccc2c(=O)c(Oc3ccccc3OCC)coc2c1,2.1*,-0.65,1.5,73.6*,-105.3,0.3
Cc1cc2c(=O)n(CC(=O)N3CCN(c4ccccc4)CC3)cnc2s1,1.1,1.02,9.2,-7.3,-13.1,1.1
CCOC(=O)N1CCN(S(=O)(=O)c2ccc(OCC)cc2)CC1,0.6,1.42,-3.0,76.5*,35.4,0.2
Cc1nc(=O)c(-c2ccccc2)c(C)n1-c1ccccc1O,0.9,-0.0384,nt,16.6,9.9,0.8
CCC(C)C(=O)Nc1nc(C)c(-c2csc(Nc3ccc(Cl)cc3)n2)s1 (configuration not stated),0.4,-0.0239,5.6,40.2,57.6*,0.6
C=C1c2ccccc2S(=O)(=O)N(Cc2ccccc2)C1COCc1ccccc1 (configuration not stated),nt,-2.16,nt,nt,nt,nt
CC(=Nc1ccc(C)c(C)c1)C1=C(O)CSC1=O,0.5,-0.253,-4.9,65.3*,49.9,0.3
O=C(Nc1ccc(Br)cc1)c1ccc(N2C(=O)C3CC=C(Cl)CC3C2=O)cc1 (configuration not stated),0.3,0.00143,17.2,13.4,73.8*,0.9
COc1ccc(C2=NOC3(CC(=O)N(c4ccc(C)cc4)C3=O)C2)c(OC)c1 (configuration not stated),1,-0.219,9.1,-6.2,2.4,1.1
CCOC(=O)c1c(C)oc2c1c(C=NCc1ccccn1)c(O)c1ccccc12,0.1,nt,nt,63.6*,85.9*,0.4
O=C(NCc1ccco1)C(c1ccco1)N(CCc1ccccc1)C(=O)Cn1nnc2ccccc21 (configuration not stated),1,-6.24*,3.4,8.2,-4.2,0.9
COc1ccc(-c2oc(NC(=O)CSc3ncn[nH]3)c(C#N)c2-c2ccc(OC)cc2)cc1,0.3,-0.152,3.8,36.9,70.2*,0.6
CCn1c(=N)n(CCOc2ccc(OC)cc2)c2ccccc21,1,1.15,-0.8,23.7,-4.5,0.8

# From PubChem
